ChEMBL document CHEMBL2311375, “Synthesis and characterization of a small analogue of the anticancer natural product leinamycin” (Bioorg Med Chem, 2013)
Calls of active or inactive are those of the source. The rule behind the calls is not given here.

How the values were obtained:
[1] = Induction of supercoiled double-stranded plasmid DNA strand (unknown origin) cleavage at 250 uM after 3 to 15 hrs using ethidium bromide staining by agarose gel electrophoresis
How it was run: (§1)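 Supercoiled plasmid DNA (30 μM bp) incubated 3–15 h at 37 °C in sodium phosphate buffer (50 mM, pH 7) with 10% v/v acetonitrile. Final concentrations: compound 250 μM, 2-mercaptoethanol 375 μM where added. Catalase (100 μg/mL) added before compound where used. Forms I and II resolved on 0.9% agarose gel (80 V, 3 h, 1x TAE), stained with ethidium bromide, visualized by UV and quantified by image analysis. Breaks per plasmid S = −ln f1, f1 = fraction form I.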

[2] = Induction of oxidative supercoiled double-stranded plasmid DNA strand (unknown origin) cleavage at 250 uM after 3 to 15 hrs using ethidium bromide staining by agarose gel electrophoresis in presence of 375 uM 2-mercaptoethanol and catalase; how it was run: as §1
[3] = Induction of oxidative supercoiled double-stranded plasmid DNA strand (unknown origin) cleavage at 250 uM after 3 to 15 hrs using ethidium bromide staining by agarose gel electrophoresis in presence of 375 uM 2-mercaptoethanol; how it was run: as §1

Activity [1] | Activity [2] | Activity [3] | SMILES
inactive | inactive | Active | CC(C)=CCCC1(C)CC(=O)S[S+]1[O-] (mixture of isomers)
inactive | inactive | Active | CC(C)=CCCC1(C)CC(=O)S[S+]1[O-] (single isomer, unassigned)
inactive | inactive | Active | O=c1s[s+]([O-])c2ccccc12 (configuration not stated)
inactive | inactive | Active | CC(C)=CCCC1(C)CC(=O)S[S+]1[O-] (configuration not stated)
